In ChEMBL document CHEMBL2086311, “UDP made a highly promising stable, potent, and selective P2Y6-receptor agonist upon introduction of a boranophosphate moiety” (Bioorg Med Chem, 2012):
pEC50: −log10 of the molar value.

Assays:
[1] = target: T1, P2Y purinoceptor 6 (Homo sapiens, UniProt Q15077); experiment: Agonist activity at human P2Y6 receptor; assay type: functional
How it was run: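 Human P2Y6 receptor-GFP construct stably expressed in 1321N1 astrocytoma cells (no endogenous P2X/P2Y). Cells loaded with 2 µM fura-2/AM plus 0.02% pluronic acid in Na-HBS (pH 7.4), 30 min, 37 °C. Superfused at 37 °C with nucleotide, usually 10^-8 M to at least 10^-5 M. [Ca2+]i read as 340/380 nm excitation ratio, emission 510 nm. EC50 from concentration–response curves.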

[2] = tested on: Serum; experiment: Drug metabolism in human serum assessed as nucleoside formation incubated up to 24 hrs by HPLC analysis; assay type: ADME, cell-free
How it was run: (§1)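 Samples held 0.1 mg compound with human blood serum (180 µL) and RPMI-1640 (540 µL) at 37 °C for 0–24 h. At each time point they were heated to 80 °C for 30 min, treated with CM Sephadex, centrifuged and chloroform-extracted. Analysis was reverse-phase HPLC on peak integrals. Degradation was taken relative to a no-serum control carried through the same workup, and half-lives came from the time course.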

[3] = target: T2, Ectonucleotide pyrophosphatase/phosphodiesterase family member 1 (Homo sapiens, UniProt P22413); experiment: Hydrolytic stability of the compound assessed as human NPP1-mediated hydrolysis measuring UMP formation after 2 hrs by HPLC analysis; assay type: ADME; parameters: scale not given: the % may be the effect or the level left
T2 sequence (P22413 whole entry): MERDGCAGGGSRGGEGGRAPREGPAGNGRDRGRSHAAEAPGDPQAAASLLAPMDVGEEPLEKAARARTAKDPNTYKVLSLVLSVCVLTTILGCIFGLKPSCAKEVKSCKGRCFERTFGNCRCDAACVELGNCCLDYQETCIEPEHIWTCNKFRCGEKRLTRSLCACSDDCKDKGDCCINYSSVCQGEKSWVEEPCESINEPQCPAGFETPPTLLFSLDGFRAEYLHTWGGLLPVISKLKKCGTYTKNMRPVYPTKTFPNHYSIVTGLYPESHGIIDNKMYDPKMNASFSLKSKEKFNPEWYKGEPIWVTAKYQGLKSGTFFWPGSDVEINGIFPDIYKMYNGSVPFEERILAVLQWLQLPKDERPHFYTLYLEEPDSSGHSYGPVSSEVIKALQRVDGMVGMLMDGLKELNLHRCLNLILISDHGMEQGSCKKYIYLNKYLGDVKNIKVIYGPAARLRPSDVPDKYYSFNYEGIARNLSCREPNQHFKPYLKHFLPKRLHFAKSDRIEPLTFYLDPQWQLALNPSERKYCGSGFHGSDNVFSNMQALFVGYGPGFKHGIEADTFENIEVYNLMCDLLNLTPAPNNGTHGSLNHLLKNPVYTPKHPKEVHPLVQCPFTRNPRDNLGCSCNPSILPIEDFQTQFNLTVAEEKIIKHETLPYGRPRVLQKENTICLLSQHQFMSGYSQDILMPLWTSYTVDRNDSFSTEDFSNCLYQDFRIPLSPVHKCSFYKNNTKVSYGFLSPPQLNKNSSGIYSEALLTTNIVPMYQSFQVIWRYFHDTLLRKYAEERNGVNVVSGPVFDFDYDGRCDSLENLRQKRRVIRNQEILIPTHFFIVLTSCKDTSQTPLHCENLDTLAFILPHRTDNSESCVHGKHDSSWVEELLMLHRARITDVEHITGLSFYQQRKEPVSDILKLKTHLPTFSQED
How it was run: (§2)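 Human NPP1 (56.15 µg) or NPP3 (57.78 µg) extract was pre-incubated 3 min at 37 °C in 1 mM CaCl2, 200 mM NaCl, 10 mM KCl, 100 mM Tris pH 8.5. Reaction was started with 4 mM compound stock and stopped after 2 h (NPP1) or 3 h (NPP3) in ice-cold 1 M perchloric acid, then neutralized with KOH. HPLC measured the nucleoside monophosphate peak area minus a no-enzyme acid control. Mean ± S.D. of two experiments.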

[4] = Half life in human serum by HPLC analysis; assay type: ADME, cell-free
How it was run: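 Compound (0.1 mg) incubated with human blood serum and RPMI-1640 medium at 37 °C for 0–24 h. Samples taken at 0.5–12 h intervals, heated to 80 °C for 30 min, treated with CM Sephadex and extracted with chloroform. Analysed by reverse-phase HPLC. Degradation from peak integration, corrected against a serum-free control given the same workup.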

[5] = tested on: Serum; experiment: Drug metabolism in human serum assessed as nucleoside 5'-monophosphate formation incubated up to 24 hrs by HPLC analysis; assay type: ADME, cell-free; how it was run: as §1
[6] = Half life in KCl/HCl buffer by 31P-NMR analysis at pH 1.4; assay type: physicochemical
How it was run: (§3)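 Sodium salt dissolved in KCl/HCl buffer pH 1.4 containing D2O, held at 37 °C. 31P NMR spectra taken at 15 min, 1 h or 24 h intervals, about every 24 h in multi-day runs. Hydrolysis rate taken from change in integration of one starting-material phosphate signal over time, fit to a pseudo-first-order model.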

[7] = Agonist activity at P2Y6 receptor in New Zealand White rabbit osteoclasts assessed as intracellular calcium mobilization by fura2-based microfluorimetric technique; assay type: functional, cell-based; conditions: Oryctolagus cuniculus
[8] = target: T1, P2Y purinoceptor 6; experiment: Agonist activity at human GFP-tagged P2Y6 receptor expressed in human 1321N1 cells assessed as intracellular calcium mobilization by fura2/AM-based fluorescence spectrophotometry; assay type: functional, cell-based
How it was run: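 Human P2Y2, P2Y4 or P2Y6 receptors with GFP fusion, stably expressed in 1321N1 astrocytoma cells (no endogenous P2X/P2Y), selected with 0.5 mg/mL G418. Cells on coverslips at ~80% density were loaded with 2 µM fura 2/AM plus 0.02% pluronic acid in Na-HBS pH 7.4 for 30 min at 37 °C. Nucleotide was superfused at 37 °C, usually 10^-8 to ≥10^-5 M, sometimes to 10^-4 M. Read-out was 340/380 nm excitation ratio at 510 nm emission. Values are mean maximal amplitude ± SE.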

[9] = target: T3, NPP1 (ectonucleotide pyrophosphatase/phosphodiesterase family member 1) (Homo sapiens, UniProt P22413); experiment: Hydrolytic stability of the compound assessed as human NPP1-mediated hydrolysis after 2 hrs by HPLC analysis; assay type: ADME; conditions: human NPP1 enzyme, read-out: Activity
T3 sequence (P22413 whole entry): T2 sequence (P22413 whole entry)
How it was run: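 Human NPP1 extract (56.15 µg) pre-incubated 3 min at 37 °C in 1 mM CaCl2, 200 mM NaCl, 10 mM KCl, 100 mM Tris pH 8.5. Reaction started with 4 mM compound stock and stopped at 2 h in ice-cold 1 M perchloric acid, then neutralized with KOH. Reverse-phase HPLC. Nucleoside monophosphate peak area taken minus an acid-treated no-enzyme control. Mean of two experiments.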

[10] = target: T4, NPP3 (ectonucleotide pyrophosphatase/phosphodiesterase family member 3) (Homo sapiens, UniProt O14638); experiment: Hydrolytic stability of the compound assessed as human NPP3-mediated hydrolysis after 3 hrs by HPLC analysis; assay type: ADME; conditions: human NPP3 enzyme, read-out: Activity; how it was run: as §2
T4 sequence (O14638 whole entry): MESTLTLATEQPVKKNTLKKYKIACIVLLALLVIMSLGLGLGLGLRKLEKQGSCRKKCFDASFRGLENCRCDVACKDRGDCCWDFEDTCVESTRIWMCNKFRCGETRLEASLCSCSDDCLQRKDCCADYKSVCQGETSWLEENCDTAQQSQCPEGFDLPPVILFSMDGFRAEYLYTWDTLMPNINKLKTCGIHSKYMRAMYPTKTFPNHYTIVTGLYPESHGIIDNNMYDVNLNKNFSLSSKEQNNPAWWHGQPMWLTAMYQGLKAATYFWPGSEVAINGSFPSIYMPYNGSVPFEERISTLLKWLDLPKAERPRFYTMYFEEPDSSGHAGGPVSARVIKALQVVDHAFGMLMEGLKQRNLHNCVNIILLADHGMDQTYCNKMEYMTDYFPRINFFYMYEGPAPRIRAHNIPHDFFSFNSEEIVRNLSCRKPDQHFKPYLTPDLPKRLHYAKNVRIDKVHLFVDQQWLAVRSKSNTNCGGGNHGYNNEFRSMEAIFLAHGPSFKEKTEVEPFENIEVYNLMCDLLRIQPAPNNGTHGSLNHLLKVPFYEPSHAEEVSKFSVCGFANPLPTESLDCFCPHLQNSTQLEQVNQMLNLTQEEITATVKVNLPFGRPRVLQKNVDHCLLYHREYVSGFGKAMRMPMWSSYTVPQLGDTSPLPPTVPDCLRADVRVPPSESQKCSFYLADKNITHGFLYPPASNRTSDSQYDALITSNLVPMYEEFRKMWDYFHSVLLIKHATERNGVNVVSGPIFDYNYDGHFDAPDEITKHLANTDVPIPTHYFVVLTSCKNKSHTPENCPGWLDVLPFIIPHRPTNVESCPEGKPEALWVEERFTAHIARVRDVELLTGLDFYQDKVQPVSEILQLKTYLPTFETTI

[11] = target: T2, Ectonucleotide pyrophosphatase/phosphodiesterase family member 1; experiment: Hydrolytic stability of the compound assessed as human NPP1-mediated hydrolysis measuring 5-OMe-UMP formation after 2 hrs by HPLC analysis; assay type: ADME; parameters: scale not given: the % may be the effect or the level left; how it was run: as §2
[12] = Drug degradation in KCl/HCl buffer assessed as 5-OMe-uridine-H-phosphonate formation by 31P-NMR analysis at pH 1.4; assay type: physicochemical; how it was run: as §3
[13] = Drug degradation in KCl/HCl buffer assessed as inorganic phosphate formation by 31P-NMR analysis at pH 1.4; assay type: physicochemical; how it was run: as §3

T1 sequence (Q15077 whole entry, the tested form may be a part): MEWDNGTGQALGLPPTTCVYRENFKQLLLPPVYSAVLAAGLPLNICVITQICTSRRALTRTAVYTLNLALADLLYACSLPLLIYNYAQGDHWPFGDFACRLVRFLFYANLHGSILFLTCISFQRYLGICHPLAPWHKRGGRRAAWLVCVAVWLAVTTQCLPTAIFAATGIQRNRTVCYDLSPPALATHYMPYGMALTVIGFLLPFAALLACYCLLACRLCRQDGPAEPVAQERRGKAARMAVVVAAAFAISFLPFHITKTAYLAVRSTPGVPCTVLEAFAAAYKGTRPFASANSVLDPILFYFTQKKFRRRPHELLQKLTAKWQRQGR

Row | pEC50 [1] | Drug metabolism [2] | Activity [3] [%] | half-life [4] [h] | Drug metabolism [5] | half-life [6] [h] | pEC50 [7] | Activity [11] [%] | Structure (SMILES) | pEC50 [8] | metabolised at 2 h [9] [%] | metabolised at 3 h [10] [%] | Drug degradation [12] | Drug degradation [13]
1 | 7.33 | Active | 50 | 2.4 | Active | 288 | 6.30 | – | O=c1ccn([C@@H]2O[C@H](COP(=O)(O)OP(=O)(O)O)[C@@H](O)[C@H]2O)c(=O)[nH]1 [URIDINE_DIPHOSPHATE] | 6.82 | – | – | – | –
2 | – | Active | – | 11.9 | Active | – | – | 49 | COc1cn([C@@H]2O[C@H](COP(=O)(O)OP(=O)(O)O)[C@@H](O)[C@H]2O)c(=O)[nH]c1=O | – | – | 36 | – | –
3 | – | – | – | – | – | – | – | – | [BH3-][P@@](=O)(OC[C@H]1O[C@@H](n2cc(OC)c(=O)[nH]c2=O)[C@H](O)[C@@H]1O)OP(=O)([O-])[O-].[Na+].[Na+].[Na+] | – | – | – | Active | Active

Row | Structure (SMILES) | pEC50 [1] | Drug metabolism [2] | Activity [3] [%] | half-life [4] [h] | Drug metabolism [5] | half-life [6] [h] | pEC50 [7] | Activity [11] [%] | pEC50 [8] | metabolised at 2 h [9] [%] | metabolised at 3 h [10] [%] | Drug degradation [12] | Drug degradation [13]
4 | B[P@@](=O)(OC[C@H]1O[C@@H](n2cc(OC)c(=O)[nH]c2=O)[C@H](O)[C@@H]1O)OP(=O)(O)O | – | Active | – | 21 | Active | – | – | – | 8.10 | 15 | 28 | – | –
